RAM inhibit: blocks the yeast RAM network | S. cerevisiae dse1pr::URA3 reporter, 5-FOA growth OD615, 2 d; analog-sensitive cbk1-as2 kinase mutant strain | inhibition, % at 50 µM | hit rate 1.8% among 190,000 | AID 868;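 active = inhibition above a set limit, 3 SD over mean compound inhibition, cut at about 8.4% in these data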;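 note: 0% = DMSO-only wells with no growth and 100% = 10 µM 1-NA-PP1 full growth; inhibition rescues growth on 5-FOA so higher OD means more RAM inhibition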
Yeast life ext: yeast lifespan extension | hit rate 0.68% among 130,000 | S. cerevisiae growth with nicotinamide, OD615; deaD strain in restrictive glucose medium | inhibition of the nicotinamide effect, % at 10 µM | AID 775;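 active = inhibition above a set limit, placed 3 SD over the median of all compounds, cut at about 26% in these data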;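 note: 0% = nicotinamide-treated wells and 100% = cells grown without nicotinamide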
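Buffer or medium: CSMM-D glucose medium, restrictive; test system: modified budding yeast, DeaD strain; compound: single dose 10 µM compound, 0.25% DMSO; schedule: culture preincubation 4 h, compound exposure 48 h, both 30 °C; detection: optical density (absorbance) at 615 nm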
Measles CPE: protection of cells from measles virus | Measles virus-infected cells, CPE protection, absorbance | protection (pct of control), % at 4 µM | hit rate 1.5% among 140,000 | AID 841; in the data active = protection mostly above about 24%, no sharp cut-off; inactive = mostly below about 26%
Phagocyt inh: macrophage phagocytosis inhibition. inhibition, % at 5 µM. AID 1029. J774A.1 macrophage IgG-bead phagocytosis, imaging. hit rate 0.07% among 110,000;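 active = inhibition above the mean of the plate negative controls plus 5 SD, cut at about 13% in these data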;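 note: phagocytic index as fraction of beads internalized from green versus red external bead signal; plate controls were DMSO negative control for no effect and cytochalasin-D positive control for full effect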
Yeast growth inh: yeast BB579 growth reduction in restrictive medium; S. cerevisiae BB579 growth, OD615, 48 h; hit rate 0.51% among 140,000; inhibition, % at 10 µM;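 active = inhibition above a set limit, 3 SD over the mean compound inhibition, cut at about 44% in these data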
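controls = amphotericin B 10 µg/mL, positive | assay system = DeaD yeast strain BB579 | schedule = 48 h compound exposure at 30 °C after 4 h preincubation | detection = OD615 turbidity measurement | medium = restrictive CSMM-D medium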
RAM 5-FOA: restores 5-FOA growth of efflux-deficient yeast | AID 1305 | S. cerevisiae efflux-deficient reporter strain, 5-FOA growth OD615, 2 days | 1,200 tested, under 10 active | shares compounds with RAM inhibit | max inhibition, %; call rule not given here;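 note: plate controls were vehicle for no effect and reference inhibitor for full effect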
Active calls of the source: *; . = no result given. A selection: hits, their analogues and other compounds. The true share with any hit is near 3.6%.

SMILES	RAM inhibit	Yeast life ext	Measles CPE	Phagocyt inh	Yeast growth inh	RAM 5-FOA
O=C(CC(c1ccccc1)(c1ccccc1)c1ccccc1)N[C@@H](Cc1ccccc1)C(=O)O	12.7*	.	.	.	.	1.9
CCOC(=O)C(=NCCCN(C)C)NNc1cc(C(F)(F)F)ccc1Cl	-0.4	.	.	.	.	.
COC(=O)C/C=C/[C@@H](C)[C@@H](/C=N/OC[C@@H](C)[C@H](OCc1ccccc1)C(C)C)NS(=O)(=O)c1ccc(C)cc1	13.0*	7.8	22.3	.	-33.8	5.0
COC(=O)c1cnn(-c2nc(OC)cc(OC)n2)c1C	-0.4	-5.1	11.1	-2.9	-4.9	.
CCN(CC)S(=O)(=O)c1cccc(-c2nnc(SCCCC(=O)c3ccc(F)cc3)o2)c1	13.1*	4.2	13.8	0.5	-45.5	3.1
O=C(CCOc1ccccc1)Nc1cccc(S(=O)(=O)Nc2ccccc2Cl)c1	17.6*	6.1	7.5	-1.9	-4.5	1.5
CCCC(CCC)C(=O)Nc1ccc2c(c1)N(C(=O)CCN1CCN(C)CC1)c1ccccc1CC2	1.2	.	.	.	.	.
CCCC(=O)C1=C(O)C(C(=O)OC)C(C)(C)CC1=Nc1ccc(N)cc1 (stereo not given)	2.6	-0.5	0.3	-2.8	-6.7	.
Cc1[nH]nc2ncc(C(=O)c3cc(F)ccc3O)cc12	3.2	-23.4	4.5	0.0	-14.6	.
CCCCCCCCCCC(=O)Nc1cccnc1	-1.8	.	.	.	.	.
COc1cccc(OCCNc2cc(N3CCOCC3)ccc2[N+](=O)[O-])c1	11.7*	-0.2	11.4	-18.0	-42.0	1.1
COc1cccc(N/C(SCc2cccc([N+](=O)[O-])c2)=C(/C#N)C(=O)NCc2cccs2)c1	17.1*	9.0	28.7	-3.5	-10.1	4.3
CN(C)S(=O)(=O)c1cc(NC(=O)COC(=O)Cc2ccc(Br)cc2)ccc1Cl	11.8*	4.1	3.6	.	-37.6	1.3
CN(C)C(=O)c1nc2ccc(Cl)cn2c1CNCc1ccccc1OC(F)(F)F	2.5	.	.	.	.	.
N#C/C(=C\c1ccco1)C(=O)Nn1cnnc1	-0.8	.	.	.	.	.
CCOc1ccccc1C(=O)Nc1nn[nH]n1	1.0	.	.	.	.	.
Cc1ccc(C(=O)C(OC(=O)CCC(=O)Nc2cccc(C)c2)c2ccccc2)cc1 (stereo not given)	12.9*	-29.9	9.0	.	-40.8	4.3
NC(N)=N/N=C/c1cccc([N+](=O)[O-])c1O	-0.9	.	.	.	.	.
Clc1ccc(-c2nnc(CSc3nnc(-c4cccs4)o3)o2)cc1	13.2*	5.6	3.6	-0.8	-1.4	2.3
Cc1ccc(CS/C(Nc2ccccc2C)=C(\C#N)C(=O)NCc2ccco2)c(C)c1	13.0*	-1.9	6.6	0.0	-16.2	6.3
O=C(COc1ccccc1)NNC(=O)c1cccs1	1.6	9.1	2.3	-6.3	-15.3	.
COc1ccc(N2CCN(c3ccc(N4C(=O)CC(C)C4=O)cc3[N+](=O)[O-])CC2)cc1 (stereo not given)	2.1	.	.	.	.	.
COc1ccccc1-n1c(COc2ccccc2-c2ccccc2)nnc1SCC(=O)c1c(N)n(C)c(=O)n(C)c1=O	14.0*	-0.3	14.5	-3.0	-50.0	8.0
O=C(/C=C/c1ccccc1)n1cnnc1SC/C=C/c1ccccc1	11.7*	16.1	11.1	-10.2	-31.6	7.9
CCN(CC)S(=O)(=O)c1cccc(-c2nnc(SCc3nc4ccccc4s3)o2)c1	15.3*	-6.8	4.8	0.4	-73.8	2.5
SMILES	RAM inhibit	Yeast life ext	Measles CPE	Phagocyt inh	Yeast growth inh	RAM 5-FOA
Cn1c(=O)[nH]c(=O)c2c1nc(Sc1ccccc1)n2CCc1ccccc1	0.6	-0.7	7.1	-0.4	-54.8	1.9
O=C(/C=C/c1ccc(Cl)c(Cl)c1)NC1=NCCS1	4.1	.	.	.	.	.
C/C(=N\OC(=O)c1ccc(Cl)cc1)c1sc(-c2ccccc2)nc1C	11.5*	5.3	3.5	-0.3	-28.9	4.3
COCCNc1nc(SCc2ccccc2)nc2sc3c(c12)CCC3	14.2*	-15.3	4.2	.	-37.4	2.7
O=C(Nc1cccc(S(=O)(=O)N2CCOCC2)c1)c1c2c(nc3ccccc13)CCC2	0.6	-3.4	4.5	-2.8	-25.1	.
COc1cc(/C=N/NC(=O)c2cccnc2)ccc1OS(=O)(=O)c1cc(C)ccc1C	0.8	-5.2	22.4	.	-18.2	.
O=C(c1cccc(Cl)c1)N1CCCC(c2ccc(Cl)cc2)=N1	16.9*	-19.4	5.6	1.6	-32.5	2.7
Cc1ccc(S(=O)(=O)Nc2ccccc2C=Nc2cccc(C)c2C)cc1	1.1	11.3	5.2	-8.0	-40.9	.
CC(=O)c1ccc(OC(=O)CCN2c3ccccc3Sc3ccccc32)cc1	11.4*	4.9	24.1	-1.1	-30.0	3.3
N#Cc1nc(COc2ccccc2)oc1N1CCN(c2cccc(Cl)c2)CC1	11.6*	-18.2	8.7	1.6	-66.1	3.2
COc1ccc(NCc2ccc([N+](=O)[O-])s2)cc1	-0.3	21.9	6.6	-4.3	27.0	.
Cn1c(SCC(=O)N2CCCC2=O)nnc1-c1ccccc1F	0.1	.	.	.	.	.
O=C(Nc1ccn(Cc2ccccc2F)n1)c1ccc(COc2ccc(Br)cc2)cc1	16.2*	-8.9	49.3	.	-50.5	1.5
CN1CCN(C(=S)c2cn(Cc3ccc(Br)cc3)c3ccccc23)CC1	-1.1	.	.	.	.	.
COc1cccc(/C=C/C(=O)OCC(=O)Nc2ccccc2Sc2ccccc2)c1	24.1*	0.6	25.2	-1.3	-17.4	5.6
N#Cc1nc(COc2cccc(Cl)c2)oc1N1CCN(c2ccccc2)CC1	16.1*	0.5	2.5	-2.5	-40.2	3.3
COc1cc(CNCCN2CCOCC2)ccc1OCc1ccc(Cl)cc1Cl	-0.8	-20.0	4.6	2.7	2.6	.
C/C(N)=C(/C#N)C(=O)COC(=O)COc1ccc(Cl)cc1C	2.7	-12.3	14.5	-0.7	-27.7	.
CCC[n+]1cn(/C(C(=S)Nc2cccc(Cl)c2C)=C(/[O-])c2ccc(OC)c(OC)c2)c2ccccc21	1.6	.	.	.	.	.
O=C(CSCc1ccc(Cl)cc1)Nc1cccc(C(=O)Nc2ccccc2C(=O)O)c1	13.7*	-15.1	3.8	-0.4	-43.3	0.9
O=S(=O)(c1ccccc1)N1CCN=C1SCc1ccc(Cl)c(Cl)c1	12.2*	-0.7	4.4	-8.4	-57.8	2.1
COc1cccc(N/C(SCc2ccccc2Cl)=C(/C#N)C(=O)NCc2cccs2)c1	15.7*	6.5	18.4	-6.4	-37.9	3.0
CC(=O)Nc1ccc(SCC(=O)c2cc(C)n(CC(F)(F)F)c2C)cc1	2.1	-0.7	22.6	-0.9	8.7	.
CCOC(=O)c1oc2ccc(Br)cc2c1CSc1nnc(C)s1	17.4*	-0.6	1.4	-1.7	-52.4	2.0
O=C(CSc1cn(CCNC(=O)c2ccc3ccccc3c2)c2ccccc12)NCc1ccco1	4.8	-7.1	7.5	-0.2	-17.3	.
O=C(COC(=O)c1cc(-c2ccc(Cl)s2)nc2ccccc12)NCc1ccco1	11.5*	0.6	1.8	-0.9	-28.2	4.0

Screens as filed in PubChem.
